Assay outcomes deposited in PubChem BioAssay by several laboratories.
MC4R ag barr: MC4R agonists recruiting beta-arrestin, primary screen, cell-based, luminescence, agonist arm of biased-ligand search; U2OS MC4R beta-arrestin complementation; percent of melanotan II response, DMSO zero; hit rate 0.98% among 360,000; AID 540308, 2011; activation, % at 8.9 µM;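 active = activation above a per-plate cutoff, the mean activation of sample wells on that plate plus 3 SD, cut at about 8% in these data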
EBI2 antag: EBI2 receptor antagonists, beta-arrestin recruitment, primary screen, cell-based, luminescence, 7a,25-OHC stimulation, uHTS; hit rate 0.81% among 360,000; 7a,25-OHC stimulated; G-protein coupled receptor 183 (Homo sapiens), P32249; inhibition, % at 5 µM; AID 651636, 2012; in the data active = inhibition above about 38%;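 note: enzyme fragment complementation signal reports receptor beta-arrestin coupling in cells; 0% = agonist plus DMSO wells and 100% = wells without agonist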
MC4R antag cAMP: MC4R antagonists of cAMP signaling, primary screen, cell-based, TR-FRET, antagonist arm of biased-ligand search; Melanocortin receptor 4 (Homo sapiens), P32245; MC4R-expressing cells, MTII-stimulated cAMP, LANCE TR-FRET; inhibition, % at 6.5 µM; hit rate 0.48% among 360,000;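 active = inhibition above its plate's cutoff, the mean of tested wells on that plate plus 3 SD, cut at about 29% in these data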;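 note: 0% = Melanotan II alone and 100% = Melanotan II plus saturating MCL0020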
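Assay system: U2OS-MC4R stable cell line; Also added: Melanotan II; Technique: Eu-cAMP/anti-cAMP TR-FRET, emission 671 nm; Times: 30-min compound, 1-h challenge, 1-h detection, room temperature.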
HTR2A ag: mouse Htr2a agonists via beta-arrestin recruitment, primary screen, cell-based, luminescence. 5-hydroxytryptamine receptor 2A (Mus musculus), P35363. CHO-K1 mHTR2A beta-arrestin complementation; percent of 30 µM serotonin response. hit rate 0.66% among 360,000. activation, % at 7.6 µM;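 active = activation above a run cutoff, the mean activation of all tested compounds plus 3 SD, cut at about 14% in these data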;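 note: 0% = plate median of compound wells and 100% = 30 µM serotonin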
Target sequence (P35363 whole entry, looked up): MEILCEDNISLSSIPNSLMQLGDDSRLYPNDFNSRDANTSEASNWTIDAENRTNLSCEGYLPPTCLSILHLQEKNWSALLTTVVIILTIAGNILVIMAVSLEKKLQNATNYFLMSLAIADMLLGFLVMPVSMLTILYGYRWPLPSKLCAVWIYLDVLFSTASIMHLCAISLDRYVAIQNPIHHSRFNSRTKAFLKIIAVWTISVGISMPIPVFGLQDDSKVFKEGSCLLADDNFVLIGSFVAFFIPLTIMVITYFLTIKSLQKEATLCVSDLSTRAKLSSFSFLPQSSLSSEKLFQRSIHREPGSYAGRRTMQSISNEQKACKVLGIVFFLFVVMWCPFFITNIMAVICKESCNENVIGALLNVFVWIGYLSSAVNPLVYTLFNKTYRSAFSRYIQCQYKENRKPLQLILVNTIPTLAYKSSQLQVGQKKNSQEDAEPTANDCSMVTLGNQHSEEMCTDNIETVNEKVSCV
EBI2 antag conf: EBI2 antagonist hit retest, beta-arrestin, confirmation, cell-based, single concentration, luminescence, 7a,25-OHC stimulation | shares compounds with EBI2 antag | 7a,25-OHC antagonism | inhibition, % at 5 µM | hit rate 29% among 2,400;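 active = inhibition of at least 50%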
EBI2 ag: EBI2 agonist activity of antagonist hits, confirmation, counter-screen for EBI2 antagonist project, cell-based, single concentration, agonist mode, luminescence | EBI2-expressing cells, 60 min; 0% vehicle, 100% 7α,25-dihydroxycholesterol control | activation, % at 5 µM | shares compounds with EBI2 antag | 2,400 tested, under 10 active;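 active = activation of at least 50%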
bGal counter: E. coli beta-galactosidase enzyme inhibition, confirmation, counter-screen for EBI2 antagonist project, biochemical, luminescence, single concentration; shares compounds with EBI2 antag; purified beta-galactosidase, luminescent Galacton Star, 15 min; inhibition, % at 5 µM; hit rate 1% among 2,400;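 active = replicate-average signal at least 3 plate SD below neutral wells, shown as high inhibition, flagging enzyme-inhibiting false positives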;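 note: 0% = DMSO wells with enzyme and 100% = wells lacking enzyme; higher means stronger loss of beta-gal luminescence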
Active calls of the source: *; . = no result shown. Most compounds without a hit are left out; they make up all but 2.8% or so of the library.

SMILES | MC4R ag barr | EBI2 antag | MC4R antag cAMP | HTR2A ag | EBI2 antag conf | EBI2 ag | bGal counter
Cc1ccc(C2CN(CCC(N)=O)C(=O)CO2)cc1 (configuration not stated) | -1 | -4 | 7 | 9 | . | . | .
O=C(Cn1nnc(-c2ccccc2)n1)N/N=C/c1cc([N+](=O)[O-])ccc1O | -3 | 55* | 6 | -6 | 41 | 1 | 6
CC1(C)CC(Cc2ccccc2C(F)(F)F)N(C(=O)OC(C)(C)C)C1 (configuration not stated) | . | -7 | . | -4 | . | . | .
CCOc1ccc(NC(=S)Nc2cc(-c3ccccc3)[nH]n2)cc1 | -1 | 42* | 1 | -5 | 19 | 0 | 6
COc1ccc(OCC(=O)N2CCN(c3cccc(C(F)(F)F)c3)CC2)cc1 | 3 | 70* | 9 | 6 | 51* | -2 | -12
O=C(Nc1ccc(Cc2ccncc2)cc1)c1ccc([N+](=O)[O-])o1 | -2 | -5 | 12 | -5 | . | . | .
CCOC(=O)C1=C(COC(=O)CCCOc2ccccc2)NC(=O)NC1C (configuration not stated) | -1 | -22 | 2 | -12 | . | . | .
Brc1ccc(OCc2nnnn2-c2ccccc2)cc1 | -1 | 80* | 0 | -4 | 64* | 0 | -13
COc1cc(/C=C(\C#N)C(N)=O)ccc1OS(=O)(=O)c1ccc(C)cc1 | -2 | 52* | -14 | -1 | 56* | 1 | -7
CCCCn1c2ccc(F)cc2c2nnc(SCCN3CCOCC3)nc21 | -2 | 63* | -11 | 1 | 31 | 0 | 9
OC(CNCC1CCCO1)Cn1c2ccccc2c2ccccc21 (configuration not stated) | -2 | -2 | -5 | -2 | . | . | .
N#Cc1cc(-c2ccc(Cl)cc2)cn(Cc2c(Cl)cccc2Cl)c1=O | 0 | 45* | 10 | 1 | 19 | 1 | 9
FCCCOc1ccc(/C=N/OCc2ccc(Cl)cc2)cc1 | 2 | 60* | -1 | -2 | 23 | 1 | 3
CC(=O)NC(c1ccccc1)c1nc(-c2cc(F)cc(F)c2)cs1 (configuration not stated) | 1 | -10 | 2 | -1 | . | . | .
O=C(/C=C/c1ccccc1F)N1CCN(c2ccccn2)CC1 | -2 | 45* | 2 | -3 | 32 | 0 | 5
COc1ccc(C(=O)NCC(=O)NCC(=O)OCC(=O)c2ccc(Br)cc2)cc1 | -3 | 7 | 20 | 1 | . | . | .
O=C(c1cccc(C(=O)N2CCC(O)(c3ccccc3)CC2)c1)N1CCC(O)(c2ccccc2)CC1 | 0 | -9 | 8 | 2 | . | . | .
COc1ccc(C(C)NC(=S)NCc2ccc(F)cc2)cc1 (configuration not stated) | 1 | -10 | 2 | 1 | . | . | .
Cc1ccc(C)c(NC(=O)Cc2csc(-c3ccccc3)n2)c1 | 1 | 3 | 6 | 7 | . | . | .
O=C(C(=O)N1CCC(c2ccccc2)CC1)c1ccc(F)c(F)c1 | . | 17 | . | 5 | . | . | .
CSCc1ccc(C(=O)NCc2ccc(C)cc2)cc1 | -1 | 64* | 11 | -4 | 36 | 0 | -12
CCOc1cc(N2CCOCC2)c(OCC)cc1NC(=O)COC(=O)CCOc1ccc(C(C)(C)C)cc1 | -3 | 11 | 1 | 3 | . | . | .
CCOC(=O)N1CCN(C(=O)c2cc3cc(Cl)ccc3[nH]2)CC1 | -1 | 93* | 11 | -6 | 73* | 1 | 4
Cc1coc2cc3oc(=O)cc(C)c3cc12 | 3 | 6 | 11 | 9 | . | . | .
COc1cc(-c2nc3ccc(C)cn3c2NCc2ccccc2)ccc1-c1cccc(Cl)c1 | -2 | 80* | 6 | -4 | 66* | 1 | -5
SMILES | MC4R ag barr | EBI2 antag | MC4R antag cAMP | HTR2A ag | EBI2 antag conf | EBI2 ag | bGal counter
O=C1CC(C(=O)N2CCc3ccccc32)CN1c1cccc(C(F)(F)F)c1 (configuration not stated) | 2 | 2 | 4 | -7 | . | . | .
CC(=O)N1CCC(C(=O)c2ccc(Cl)cc2)CC1 | -1 | 1 | -3 | 2 | . | . | .
COC(=O)c1cc(=O)n(Cc2ccc(F)cc2)c(=Nc2ccccc2)s1 | -1 | 60* | 1 | 0 | 62* | 0 | 7
COC(=O)c1cc(=O)n(Cc2ccc(OC)c(OC)c2)c(=Nc2ccc(F)cc2)s1 | -2 | 70* | -3 | 0 | 50* | 0 | -9
CCOC(=O)C1=C[C@@H](C(C)(C)C)N(S(=O)(=O)c2ccc(C)cc2)[C@H]1c1ccc(C#N)cc1 | . | 42* | . | 2 | 30 | 1 | 6
C[C@H]1CN([C@@H](C)CO)C(=O)c2cc(NC(=O)C3CCCCC3)ccc2O[C@H]1CN(C)S(=O)(=O)c1ccccc1 | -1 | 13 | 7 | -4 | . | . | .
Nc1c(S(=O)(=O)c2ccccc2)c2nc3ccccc3nc2n1/N=C/c1ccco1 | 0 | 67* | 5 | -1 | 77* | 0 | -14
CCN1CCN(C(c2cccc(OC)c2)c2sc3nc(C)nn3c2O)CC1 (configuration not stated) | -1 | 1 | -1 | -2 | . | . | .
N#Cc1ccc(C(=O)Nc2ccc3ccccc3c2)cc1 | 0 | 60* | -2 | -11 | 51* | 3 | 1
CN[C@H](C)C(=O)NC[C@H]1O[C@@H](n2ccc(N)nc2=O)[C@H](O)[C@@H]1O | 0 | -9 | 1 | 5 | . | . | .
CC(C)(C)OC(=O)N(CCc1ccccc1)Cc1ccc(OCc2cccc(NC(=O)/C=C/c3ccccc3)c2)cc1 | 1 | 59* | 8 | -4 | 15 | 1 | 5
Cc1nnc(NC(=O)CSc2nc3ccccc3o2)s1 | 2 | -2 | -1 | -1 | . | . | .
O=C(c1ccco1)N1CCN(c2nc(C(F)(F)F)nc3c2nnn3Cc2ccccc2)CC1 | 0 | 48* | 12 | -4 | 30 | 2 | 7
Cc1cc(-n2c(C)cc(C(=O)CSc3nnc4sc5ccccc5n34)c2C)no1 | 0 | -11 | 19 | 0 | . | . | .
Cc1ccc(CNC(=O)C2CCN(S(=O)(=O)c3cccnc3)CC2)cc1 | -1 | 52* | 8 | -7 | 44 | 2 | 5
O=C(N/N=C(\c1ccccc1)c1ccccn1)c1cccc([N+](=O)[O-])c1 | -5 | 66* | 8 | -16 | 32 | -2 | 6
